Activity calls are given as the source filed them. The rule behind the calls is not given here.
Tests used:
[1] = molecular target: T1, Transient receptor potential cation channel subfamily M member 2 (Homo sapiens, UniProt O94759); test: Antagonist activity at human TRPM2 expressed in HEK293 cells assessed as inhibition of ADPR-induced maximum outward potassium current at +15 mV by whole-cell patch-clamp electrophysiology; assay type: cell-based
Method in brief: (§1)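 Stable clonal HEK293 line expressing human TRPM2 (with EGFP, G418-selected). Whole-cell patch clamp at room temperature; bath had 140 mM NMDG, 1 mM Ca2+, pH 7.4; KCl/EGTA pipet solution held 200 nM free Ca2+. Channel was activated by 100 μM ADPR in the pipet, and analogue was added to the same pipet solution. Read-out: maximum outward current at +15 mV from repeated ramps every 5 s over 450 s.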

[2] = molecular target: T1, Transient receptor potential cation channel subfamily M member 2; test: Activation of TRPM2 (unknown origin)
Method in brief: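 Whole-cell patch clamp at room temperature on a HEK293 clone stably expressing human TRPM2 with EGFP (G418-selected). Bath solution: 140 mM NMDG, 5 mM KCl, 3.3 mM MgCl₂, 1 mM CaCl₂, HEPES pH 7.4. KCl pipet solution with free Ca²⁺ buffered to 200 nM by EGTA, plus 100 μM ADPR. Cells held at −50 mV with 140 ms ramps from −85 mV every 5 s for 450 s. Read-out was the maximum outward current at +15 mV.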

[3] = molecular target: T1, Transient receptor potential cation channel subfamily M member 2; test: Antagonist activity at human TRPM2 expressed in HEK293 cells assessed as inhibition of ADPR-induced maximum outward potassium current at 100 uM at +15 mV by whole-cell patch-clamp electrophysiology; assay type: cell-based; method in brief: as §1
[4] = molecular target: T1, Transient receptor potential cation channel subfamily M member 2; test: Inhibition of TRPM2 (unknown origin)
[5] = molecular target: T1, Transient receptor potential cation channel subfamily M member 2; test: Antagonist activity at human TRPM2 expressed in HEK293 cells assessed as partial inhibition of ADPR-induced maximum outward potassium current at +15 mV by whole-cell patch-clamp electrophysiology; assay type: cell-based; method in brief: as §1
[6] = molecular target: T1, Transient receptor potential cation channel subfamily M member 2; test: Inhibition of human recombinant TRPM2
[7] = molecular target: T1, Transient receptor potential cation channel subfamily M member 2; test: Inhibition of TRPM2 (unknown origin) expressed in HEK293 cells assessed as inhibition of ADP-ribose-induced current by patch clamp technique; assay type: cell-based
[8] = molecular target: T1, Transient receptor potential cation channel subfamily M member 2; test: Antagonist activity at human TRPM2 expressed in HEK293 cells assessed as inhibition of ADPR-induced maximum outward potassium current at 900 uM at +15 mV by whole-cell patch-clamp electrophysiology; assay type: cell-based; method in brief: as §1
[9] = molecular target: T1, Transient receptor potential cation channel subfamily M member 2; test: Inhibition of human TRPM2 expressed in HEK293 cells assessed as inhibition of H2O2-induced intracellular calcium level by patch clamp technique; assay type: cell-based
[10] = molecular target: T1, Transient receptor potential cation channel subfamily M member 2; test: Inhibition of human TRPM2 expressed in HEK293 cells assessed as inhibition of ADP-ribose-induced current by patch clamp electrophysiology; assay type: cell-based
Method in brief: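 Whole-cell patch clamp of a stable HEK293 clone co-expressing human TRPM2 and EGFP (G418-selected), at room temperature. Bath: 140 mM NMDG, 1 mM Ca²⁺, pH 7.4. Pipette: KCl-based with 200 nM free Ca²⁺ and 100 μM ADPR, with analogue added to it (0.1% DMSO for lipophilic ones). Voltage ramps from −85 mV every 5 s for 450 s. Maximum outward current at +15 mV is normalised to the ADPR control and fitted to a logistic curve for IC50.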

[11] = molecular target: T1, Transient receptor potential cation channel subfamily M member 2; test: Partial antagonist activity at TRPM2 in human polymorphonuclear neutrophils assessed as reduction in fMLP-induced chemotaxis at 100 uM preincubated for 15 mins followed by fMLP-challenge by microscopic analysis
Method in brief: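 Primary human PMN at 3 × 10^6/mL, in Ca2+ buffer with 10% autologous plasma, were held 15 min at room temperature with 100 μM analogue in fibronectin-coated microfluidic chemotaxis slides. A 0→50 nM fMLP gradient was applied, and bright-field images were taken every 30 s for 1 h. Cells were tracked manually; read-out was displacement along the gradient.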

[12] = molecular target: T1, Transient receptor potential cation channel subfamily M member 2; test: Partial antagonist activity at TRPM2 in human polymorphonuclear neutrophils assessed as reduction in A5 peptide-induced intracellular calcium accumulation at 100 uM preincubated for 15 mins followed by A5 peptide-challenge by fluorescence microscopic analysis relative to control; assay type: cell-based; parameters: scale not given: the % may be the effect or the level left
Method in brief: (§2)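 Primary human PMN were used within 6 h of blood donation, loaded with 4 μM Fura-2/AM for 30 min at 37 °C, and plated on fibronectin/BSA-coated coverslips. Cells were preincubated 15 min at ambient temperature with 10 mM ascorbate plus 100 μM analogue. About 70 s into recording they were stimulated with 1 μM fMLP or 10 μM A5 peptide. Read-out: ratiometric Ca2+ imaging, single-cell traces synchronized to the first peak.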

[13] = molecular target: T1, Transient receptor potential cation channel subfamily M member 2; test: Partial antagonist activity at TRPM2 in human polymorphonuclear neutrophils assessed as reduction in fMLP-induced intracellular calcium accumulation at 100 uM preincubated for 15 mins followed by fMLP-challenge by fluorescence microscopic analysis relative to control; assay type: cell-based; parameters: scale not given: the % may be the effect or the level left; method in brief: as §2

T1 sequence (O94759 whole entry): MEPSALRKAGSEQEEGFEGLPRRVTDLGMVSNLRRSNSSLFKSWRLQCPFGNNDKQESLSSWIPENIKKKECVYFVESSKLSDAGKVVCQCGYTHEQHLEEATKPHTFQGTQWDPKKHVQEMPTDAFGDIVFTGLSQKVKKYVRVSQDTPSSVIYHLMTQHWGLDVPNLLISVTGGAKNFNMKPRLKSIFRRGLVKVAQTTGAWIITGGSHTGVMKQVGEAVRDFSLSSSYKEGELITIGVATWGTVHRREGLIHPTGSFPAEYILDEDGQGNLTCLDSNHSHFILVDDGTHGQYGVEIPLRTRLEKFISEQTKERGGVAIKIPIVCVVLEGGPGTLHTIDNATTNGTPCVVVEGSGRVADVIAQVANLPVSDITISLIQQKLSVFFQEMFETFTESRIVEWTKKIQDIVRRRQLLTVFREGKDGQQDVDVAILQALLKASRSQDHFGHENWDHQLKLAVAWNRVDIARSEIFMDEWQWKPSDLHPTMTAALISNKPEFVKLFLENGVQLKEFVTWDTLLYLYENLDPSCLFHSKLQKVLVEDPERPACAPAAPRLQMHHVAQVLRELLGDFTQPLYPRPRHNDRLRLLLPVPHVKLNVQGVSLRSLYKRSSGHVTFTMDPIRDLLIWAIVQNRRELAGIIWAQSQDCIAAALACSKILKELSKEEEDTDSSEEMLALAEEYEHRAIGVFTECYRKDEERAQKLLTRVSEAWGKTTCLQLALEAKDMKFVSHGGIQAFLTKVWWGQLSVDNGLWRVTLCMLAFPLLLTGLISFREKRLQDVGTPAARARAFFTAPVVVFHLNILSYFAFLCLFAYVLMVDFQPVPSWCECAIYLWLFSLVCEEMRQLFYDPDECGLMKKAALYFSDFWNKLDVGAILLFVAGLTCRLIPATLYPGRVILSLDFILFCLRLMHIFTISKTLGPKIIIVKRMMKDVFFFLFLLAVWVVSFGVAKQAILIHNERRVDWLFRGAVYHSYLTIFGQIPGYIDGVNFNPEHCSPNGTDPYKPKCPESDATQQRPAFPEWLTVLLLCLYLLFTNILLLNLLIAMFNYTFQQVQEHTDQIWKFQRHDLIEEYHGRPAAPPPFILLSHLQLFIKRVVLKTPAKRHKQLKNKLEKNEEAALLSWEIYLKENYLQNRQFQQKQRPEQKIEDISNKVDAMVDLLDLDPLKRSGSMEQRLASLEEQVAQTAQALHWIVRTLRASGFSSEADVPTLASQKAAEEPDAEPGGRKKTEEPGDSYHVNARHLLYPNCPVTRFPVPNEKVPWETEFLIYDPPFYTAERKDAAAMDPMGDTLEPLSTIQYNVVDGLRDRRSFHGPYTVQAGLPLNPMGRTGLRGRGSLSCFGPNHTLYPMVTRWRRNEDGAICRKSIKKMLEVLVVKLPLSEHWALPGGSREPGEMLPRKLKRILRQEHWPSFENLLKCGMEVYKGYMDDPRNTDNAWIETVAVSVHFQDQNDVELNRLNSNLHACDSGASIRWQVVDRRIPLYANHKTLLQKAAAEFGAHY

With `Nc1ncnc2c1nc(N)n2[C@@H]1O[C@H](COP(=O)(O)OP(=O)(O)OC[C@H]2OC(O)[C@H](O)[C@@H]2O)[C@@H](O)[C@H]1O` (stereo not given in full) the IC50 ([1]; hek293) was “Not Active”.
With `COc1ncnc2c1ncn2[C@@H]1O[C@H](COP(=O)(O)OP(=O)(O)OC[C@H]2OC(O)[C@H](O)[C@@H]2O)[C@@H](O)[C@H]1O` (stereo not given in full) the IC50 ([1]; hek293) was “Not Active”.
`Nc1ncnc2c1ncn2[C@@H]1O[C@H](COP(=O)(O)OP(=O)(O)OC[C@H]2OC(O)[C@H](O)[C@@H]2O)[C@@H](O)[C@H]1O` (stereo not given in full) gave an EC50 [2] of 100 µM.
For `Nc1ncnc2c1ncn2[C@@H]1O[C@H](CNc2c(NC3CCCC3)c(=O)c2=O)[C@@H](O)[C@H]1O`, the inhibition [3] was “inactive”.
`Nc1ncnc2c1cc(Br)n2[C@@H]1O[C@H](COP(=O)(O)OP(=O)(O)OC[C@H]2OC(O)[C@H](O)[C@@H]2O)[C@@H](O)[C@H]1O` (stereo not given in full) was tested, and the IC50 ([1]; hek293) was “Not Active”.
In the case of `Clc1ccccc1C(c1ccccc1)(c1ccccc1)n1ccnc1` [CLOTRIMAZOLE], the IC50 [4] is reported as under 3 µM.
`Nc1ncnc2c1ncn2[C@@H]1O[C@H](COP(=O)(O)OP(=O)(O)OC2CCCC2)[C@@H](O)[C@H]1O` showed an IC50 [5] of under 900 µM.
Work on `O=C(O)c1cccnc1Nc1cccc(C(F)(F)F)c1` [NIFLUMIC ACID] yielded an IC50 [6] of 149 µM.
In the case of `O=c1[nH]cnc2c1ncn2[C@@H]1O[C@H](COP(=O)(O)OP(=O)(O)OC[C@H]2OC(O)[C@H](O)[C@@H]2O)[C@@H](O)[C@H]1O` (stereo not given in full), the IC50 ([1]; hek293) is reported as “Not Active”.
For `Nc1ncnc2c1nc(-c1ccsc1)n2[C@@H]1O[C@H](COP(=O)(O)OP(=O)(O)OC[C@H]2OC(O)[C@H](O)[C@@H]2O)[C@@H](O)[C@H]1O` (stereo not given in full), the IC50 ([1]; read-out: IC50) was 51 µM.
For `Nc1ncnc2c1ncn2CCCCOP(=O)(O)OP(=O)(O)OC[C@H]1OC(O)[C@H](O)[C@@H]1O` (stereo not given in full), the inhibition [3] was “inactive”.
Molecule COPPER has an IC50 [7] of 2.6 µM.
In the case of `Nc1ncnc2c1nc(-c1ccccc1)n2[C@@H]1O[C@H](Cn2cc(COC[C@H]3OC(O)[C@H](O)[C@@H]3O)nn2)[C@@H](O)[C@H]1O` (stereo not given in full), the inhibition [3] is reported as “inactive”.
With `CCCCNc1c(NC[C@H]2O[C@@H](n3cnc4c(N)ncnc43)[C@H](O)[C@@H]2O)c(=O)c1=O` the inhibition [3] was “inactive”.
For `Nc1ncnc2c1ncn2[C@@H]1O[C@H](COP(=O)(O)OP(=O)(O)OP(=O)(O)OC[C@H]2OC(O)[C@H](O)[C@@H]2O)[C@@H](O)[C@H]1O` (stereo not given in full), the inhibition [8] was “inactive”.
With `Nc1nc(F)nc2c1ncn2[C@@H]1O[C@H](COP(=O)(O)OP(=O)(O)OC[C@H]2OC(O)[C@H](O)[C@@H]2O)[C@@H](O)[C@H]1O` (stereo not given in full) the IC50 ([1]; hek293) was “Not Active”.
For `CCCCCc1ccc(/C=C/C(=O)Nc2ccccc2C(=O)O)cc1`, the IC50 [9] was 1.7 µM.
For `Nc1ncnc2c1ncn2[C@@H]1O[C@H](COP(=O)(O)OP(=O)(O)O)[C@@H](O)[C@H]1O`, the inhibition [8] was “inactive”.
With `CCCCCCNc1c(NC[C@H]2O[C@@H](n3cnc4c(N)ncnc43)[C@H](O)[C@@H]2O)c(=O)c1=O` the inhibition [3] was “inactive”.
With `Nc1ncnc2c1nc(-c1ccccc1)n2[C@H]1C[C@H](O)[C@@H](COP(=O)(O)OP(=O)(O)OC[C@H]2OC(O)[C@H](O)[C@@H]2O)O1` (stereo not given in full) the inhibition [8] was “Active” and the IC50 ([1]; read-out: IC50) was 3 µM.
`Nc1ncnc2c1ncn2[C@@H]1O[C@H](CNc2c(NC[C@H]3O[C@@H](O)[C@H](O)[C@@H]3O)c(=O)c2=O)[C@@H](O)[C@H]1O` was tested, and the inhibition [3] was “inactive”.
`Cc1cccc(Nc2ccccc2C(=O)O)c1` gave an IC50 [10] of 76 µM.
With `Clc1ccc(COC(Cn2ccnc2)c2ccc(Cl)cc2Cl)cc1` (stereo not given) [ECONAZOLE] the IC50 [4] was under 3 µM.
In the case of `Nc1ncnc2c1nc(Cl)n2[C@@H]1O[C@H](COP(=O)(O)O)[C@@H](O)[C@H]1O`, the inhibition [8] is reported as “inactive” and the IC50 ([1]; hek293) is reported as “Not Active”.
`Nc1ncnc2c1nc(-c1ccc(CC(N)C(=O)O)cc1)n2[C@@H]1O[C@H](COP(=O)(O)O)[C@@H](O)[C@H]1O` (stereo not given in full) was tested, and the inhibition [3] was “inactive”.
`CC(=O)c1cccc(-c2nc3c(N)ncnc3n2[C@@H]2O[C@H](COP(=O)(O)OP(=O)(O)OC[C@H]3OC(O)[C@H](O)[C@@H]3O)[C@@H](O)[C@H]2O)c1` (stereo not given in full) showed an IC50 ([1]; read-out: IC50) of 49 µM.
With `Nc1ncnc2c1nc(Br)n2[C@@H]1O[C@H](COP(=O)(O)OP(=O)(O)OC[C@H]2OC(O)[C@H](O)[C@@H]2O)[C@@H](O)[C@H]1O` (stereo not given in full) the IC50 ([1]; read-out: IC50) was 300 µM.
`Nc1ncnc2c1nc(-c1ccccc1)n2[C@@H]1O[C@H](COP(=O)(O)OP(=O)(O)OC[C@H]2OC(O)[C@H](O)[C@@H]2O)[C@@H](O)[C@H]1O` (stereo not given in full) was tested, and the Activity [11] was “Active”, the Activity [12] was 31.4% and the Activity [13] was 31.8%. It also gave an IC50 ([1]; read-out: IC50) of 11 µM.
`Nc1ncnc2c1ncn2[C@@H]1O[C@H](COP(=O)(O)O)[C@@H](O)[C@H]1O` [ADENOSINE PHOSPHATE] was tested, and the IC50 [4] was 70 µM and the inhibition [8] was “inactive”.
For `Cc1cccc(Nc2ccccc2C(=O)O)c1C` [MEFENAMIC ACID], the IC50 [6] was 124 µM.
For `O=c1[nH]cnc2c1ccn2[C@@H]1O[C@H](COP(=O)(O)OP(=O)(O)OC[C@H]2OC(O)[C@H](O)[C@@H]2O)[C@@H](O)[C@H]1O` (stereo not given in full), the IC50 ([1]; hek293) was “Not Active”.
Molecule `O=C(O)c1ccccc1Nc1cccc(C(F)(F)F)c1` [FLUFENAMIC ACID] has an IC50 [6] of 70 µM.
In the case of `Nc1ncnc2c1nc(-c1ccccc1)n2[C@@H]1O[C@H](COP(=O)(O)OP(=O)(O)OC2CCCC2)[C@@H](O)[C@H]1O`, the inhibition [3] is reported as “Active” and the IC50 ([1]; read-out: IC50) is reported as 15 µM.

Reference: ChEMBL document CHEMBL3108672, “Structure-activity relationship of adenosine 5'-diphosphoribose at the transient receptor potential melastatin 2 (TRPM2) channel: rational design of antagonists” (J Med Chem, 2013)
